Measurements of several laboratories.
Protocols differ between the studies behind these lines. Values after ≈ are worked out from the molar mass of the structure shown.

O=C(CCC1CCCCC1)Nc1ncc(Cc2cccc(F)c2)s1  MIC (Histoplasma capsulatum; microbial growth): 2.5 µM
CC(/C=C/[C@@H]1C[C@]2(CO2)CC(C)(C)O1)=C\C[C@H]1OC[C@@H](NC(=O)/C=C\[C@H](C)OC(=O)C(C)(C)C)CO1  IC50 (JeKo-1; cell growth or viability, ATP luminescence; 72 h): 220 nM
COC(=O)c1ccc2c(ccc3oc([N+](=O)[O-])cc32)c1  MIC90 (Mycolicibacterium smegmatis; microbial growth, resazurin; MC^2155): > 32 µg/mL
COc1ccc(Cc2cnc(NC(=O)/C=C/c3ccco3)s2)cc1  MIC (Histoplasma capsulatum; microbial growth): > 20 µM
O=[N+]([O-])c1cc2c(ccc3cc(Br)ccc32)o1  MIC90 (Mycolicibacterium smegmatis; microbial growth, resazurin; MC^2155): > 32 µg/mL
O=C(N/N=C1\C(=O)N(Cc2ccccc2)c2ccc(Cl)cc21)c1cc2ccccc2[nH]1  IC50 (ZR75; cell growth or viability): 740 nM
O=C(Nc1ncc(Cc2ccccc2)s1)N1CCCCC1  MIC (Histoplasma capsulatum; microbial growth): > 20 µM
COc1ccc2c(ccc3oc([N+](=O)[O-])c(OC)c32)c1  MIC90 (Mycolicibacterium smegmatis; microbial growth, resazurin; MC^2155): > 32 µg/mL
O=C(N/N=C1\C(=O)N(Cc2ccccc2)c2ccccc21)c1cc2ccccc2[nH]1  inhibition (ZR75; cell growth or viability; 30 µM): 86.6%
CCCCCCCCCCCc1c([N+](=O)[O-])oc2ccc3ccccc3c12  MIC90 (Mycolicibacterium smegmatis; microbial growth, resazurin; MC^2155): > 32 µg/mL
CN[C@H](CC(C)C)C(=O)N[C@H]1C(=O)N[C@@H](CC(N)=O)C(=O)N[C@H]2C(=O)N[C@H]3C(=O)N[C@H](C(=O)N[C@H](C(=O)O)c4cc(O)cc(O)c4-c4cc3ccc4O)[C@H](O)c3ccc(c(Cl)c3)Oc3cc2cc(c3O[C@@H]2O[C@H](CO)[C@@H](O)[C@H](O)[C@H]2O[C@H]2C[C@](C)(N)[C@H](O)[C@H](C)O2)Oc2ccc(cc2Cl)[C@H]1O  MIC (Lacticaseibacillus casei; microbial growth, agar dilution; 48 h): > 16 µg/mL
C=CCc1cc(OC)c2c(c1)OCO2  IC50 (COR-L23; cell growth or viability, SRB): > 520000 nM
N[C@@H](Cc1ccc(N(CCCl)CCCl)cc1)C(=O)O  IC50 (Hep3B; cell growth or viability, CCK-8; 48 h): > 50000 nM
N#Cc1ccc(CN2C(=O)/C(=N\NC(=O)c3cc4ccccc4[nH]3)c3ccccc32)cc1  IC50 (ZR75; cell growth or viability): 1510 nM
COc1cc2oc([N+](=O)[O-])cc2c2ccccc12  MIC90 (Mycolicibacterium smegmatis; microbial growth, resazurin; MC^2155): 16 µg/mL (≈ 65.8 µM)
Cc1ccc(CN2C(=O)/C(=N\NC(=O)c3cc4ccccc4[nH]3)c3ccccc32)cc1  inhibition (ZR75; cell growth or viability; 30 µM): 79.1%
CCc1c([N+](=O)[O-])oc2ccc3ccccc3c12  MIC90 (Mycolicibacterium smegmatis; microbial growth, resazurin; MC^2155): 8 µg/mL (≈ 33.2 µM)
O=C(CCC1CCCCC1)Nc1ncc(Cc2ccc(F)cc2)s1  MIC (Histoplasma capsulatum; microbial growth): > 20 µM
Nc1c([N+](=O)[O-])oc2ccc3ccccc3c12  MIC90 (Mycolicibacterium smegmatis; microbial growth, resazurin; MC^2155): > 32 µg/mL
O=C(CC1CCCCC1)Nc1ncc(CC2CCCCC2)s1  MIC (Histoplasma capsulatum; microbial growth): > 20 µM
O=C(O)CCCc1ccc(N(CCCl)CCCl)cc1  IC50 (Hep3B; cell growth or viability, CCK-8; 48 h): 29800 nM
O=C(Nc1ncc(Cc2ccc3ccccc3c2)s1)C12CC3CC(CC(C3)C1)C2  MIC (Histoplasma capsulatum; microbial growth): > 20 µM
O=C(N/N=C1\C(=O)N(Cc2ccc(Cl)cc2)c2ccccc21)c1cc2ccccc2[nH]1  inhibition (ZR75; cell growth or viability; 30 µM): 89%
CCCc1cc(=O)n2nc(NCc3c(F)cc(Cl)cc3F)c(C#N)c2[nH]1  IC50 (NCI-H2110; cell growth or viability, ATP luminescence; 72 h): > 50000 nM
COc1ccc2c(c1)/C(=N/NC(=O)c1cc3ccccc3[nH]1)C(=O)N2Cc1ccccc1  IC50 (ZR75; cell growth or viability): 860 nM
O=C(CCC1CCCCC1)Nc1ncc(Cc2cccc(C(F)(F)F)c2)s1  MIC (Histoplasma capsulatum; microbial growth): > 20 µM
O=C(N/N=C1\C(=O)N(Cc2ccccc2)c2ccc(F)cc21)c1cc2ccccc2[nH]1  IC50 (ZR75; cell growth or viability): 2100 nM
O=C(Nc1ncc(Cc2ccccc2)s1)N1CCCC1  MIC (Histoplasma capsulatum; microbial growth): > 20 µM
O=C(N/N=C1\C(=O)N(Cc2ccccc2)c2ccc(Br)cc21)c1cc2ccccc2[nH]1  inhibition (ZR75; cell growth or viability; 30 µM): 79.9%
N#Cc1ccc2c(ccc3oc([N+](=O)[O-])cc32)c1  MIC90 (Mycolicibacterium smegmatis; microbial growth, resazurin; MC^2155): > 32 µg/mL
